The source of these data is ChEMBL document CHEMBL5335782, “Discovery of new imidazotetrazinones with potential to overcome tumor resistance” (Eur J Med Chem, 2023).

The nature of data set [1]: Antiproliferative activity against MGMT-expressing human U373M cells assessed as inhibition of cell growth measured after […] by MTT assay. Type of data set: functional. The method, boiled down: (§1)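 Cells seeded at 6.5×10^2/well, left overnight, then exposed to vehicle or agent (n = 4-8; final 0.5–1000 μM; DMSO stocks of 50 or 10 mM diluted in medium). MTT read at time of addition and after 6 days at 37 °C, 5% CO₂. MTT 0.4 mg/mL for 4 h, formazan taken up in DMSO, A550. GI50 from non-linear regression; mean ± SD of >3 experiments.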

Data set [2] in a line: Antiproliferative activity against human U373V cells assessed as inhibition of cell growth measured […] by MTT assay. Type of data set: functional. The method, boiled down:
as §1

Data set [3] relates to HCT-116. The experiment in a line: Antiproliferative activity against MMR-deficient human HCT-116 cells assessed as inhibition of cell growth measured after […] by MTT assay. The data set is classed as functional. The method, boiled down: as §1
Data set [4] in a line: Half life of the compound in phosphate buffered saline at pH 7.4 by 1H NMR spectroscopic analysis. The data set is classed as physicochemical. The gist of the method:
(§2)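 Half-life followed by ¹H NMR spectroscopy in phosphate buffers at pH 7.4 or 5.5.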

The nature of data set [5]: Stability of the compound in phosphate buffered saline at pH 5.5 by 1H NMR spectroscopy. The data set is classed as physicochemical. The conditions noted are these: buffer. The gist of the method: as §2
The nature of data set [6]: Stability of the compound in phosphate buffered saline at pH 7.4 by 1H NMR spectroscopy. Type of data set: physicochemical. As to conditions: buffer. The method, boiled down: as §2
Data set [7] can be described thus: Half life of the compound in phosphate buffered saline at pH 5 by LC-MS analysis. Type of data set: physicochemical. The method, boiled down:
(§3)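 Half-life in phosphate buffers at pH 5, 6.8 or 7.4 followed by LC-MS; mean of two independent experiments.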

Data set [8] can be described thus: Intrinsic clearance in rat liver microsomes in presence of NADPH. The data set is classed as ADME, Microsome. As to conditions: read-out: CLH.
The nature of data set [9]: Half life of the compound in phosphate buffered saline at pH 6.8 by LC-MS analysis. Type of data set: physicochemical. The method, boiled down: as §3
Data set [10] is described as follows: Intrinsic clearance in human liver microsomes in presence of NADPH. The data set is classed as ADME, Microsome. The conditions noted are these: read-out: CLH.
The nature of data set [11]: Selectivity ratio of GI50 for cytotoxicity against human MRC5 cells to GI50 for antiproliferative activity against MMR-deficient human HCT-116 cells. As to conditions: MRC5 cells versus MMR-deficient HCT-116 cells, read-out: RatioGI50. The data set is classed as toxicity, cell-based.
Data set [12] can be described thus: Permeability of the compound assessed as drug recovery measured after 6 hrs by PAMPA assay. The data set is classed as ADME. As to conditions: read-out: Drug recovery. The method, boiled down:
(§4)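 PAMPA passive-diffusion assay run as contract research under the provider's protocols, with control compounds. After 6 h incubation, permeability (Pe) and percentage recovery determined.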

Data set [13] in a line: Ratio of permeability across dog MDCK cells transfected with MDR1 to permeability across wild type dog MDCK cells. Type of data set: ADME, cell-based, Canis lupus familiaris.
A short description of data set [14]: Intrinsic clearance in rat liver microsomes in absence of NADPH. The data set is classed as ADME, Microsome. As to conditions: read-out: CLH.
Data set [15] in a line: Half life in rat plasma. Type of data set: ADME, cell-free.
Data set [16] in a line: Half life of the compound in phosphate buffered saline at pH 7.4 by LC-MS analysis. The data set is classed as physicochemical. The method, boiled down:
as §3

Data set [17] has as its system HCT-116. The data set is described as follows: Inhibition of cell colony formation in MMR-deficient human HCT-116 cells assessed as reduction in clonogenic survival at >=10 uM incubated for 24 hrs followed by drug removal and incubation in medium for 14 days. The data set is classed as functional, cell-based. The gist of the method:
(§5)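 Clonogenic survival: exponentially growing cells seeded in triplicate at 400 cells/well, attached overnight, then exposed for 24 h to 0, 2, 20 or 50 μM agent. Medium then replaced with drug-free medium for 14 days, or until control colonies held ≥50 cells. Colonies fixed in cold methanol, stained with 0.5% methylene blue, counted, and expressed relative to control. 2–3 experiments.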

Data set [18] in a line: Induction of cell cycle arrest in MGMT-expressing human U373M cells assessed as accumulation of cells at G2/M phase at 20 uM measured after 120 hrs by propidium iodide staining based flow cytometry. Type of data set: functional.
A short description of data set [19]: Half life in human plasma. The data set is classed as ADME, cell-free.
Data set [20] in a line: Half life in human liver microsomes in absence of NADPH. Type of data set: ADME, Microsome.
The nature of data set [21]: Half life in rat liver microsomes in presence of NADPH. Type of data set: ADME, Microsome.
Data set [22] in a line: Induction of cell cycle arrest in MGMT-expressing human U373M cells assessed as accumulation of cells at G1 phase at 20 uM measured after 120 hrs by propidium iodide staining based flow cytometry (reference value: 66%). The data set is classed as functional.
Data set [23] in a line: Permeability of the compound measured after 6 hrs by PAMPA assay. The data set is classed as ADME. As to conditions: read-out: permeability. The method, boiled down:
as §4

The nature of data set [24]: Half life in rat liver microsomes in absence of NADPH. Type of data set: ADME, Microsome.
Data set [25] is described as follows: Half life of the compound in phosphate buffered saline at pH 5.5 by 1H NMR spectroscopic analysis. The data set is classed as physicochemical. The gist of the method: as §2
The subject of another data set is U373V. The experiment in a line: Inhibition of cell colony formation in human U373V cells assessed as reduction in clonogenic survival at >=10 uM incubated for 24 hrs followed by drug removal and incubation in medium for 14 days. Type of data set: functional, cell-based. The method, boiled down:
as §5

Data set [26] can be described thus: Cytotoxicity against human MRC5 cells assessed as inhibition of cell growth measured after 7 days by MTT assay. Type of data set: toxicity, cell-based. As to conditions: time 7 day. The method, boiled down:
as §1

Another data set deals with U373M. The data set is described as follows: Inhibition of cell colony formation in MGMT-expressing human U373M cells assessed as reduction in clonogenic survival at >=10 uM incubated for 24 hrs followed by drug removal and incubation in medium for 14 days. Type of data set: functional, cell-based. The gist of the method:
as §5

For data set [27], the system named is HCT-116. The experiment in a line: Induction of cell cycle arrest in MMR-deficient human HCT-116 cells assessed as accumulation of cells at pre-G1 phase at 20 uM measured after 120 hrs by propidium iodide staining based flow cytometry (Rvb ~5%). Type of data set: functional.
A short description of data set [28]: Intrinsic clearance in human liver microsomes in absence of NADPH. Type of data set: ADME, Microsome. As to conditions: read-out: CLH.
Data set [29] is described as follows: Half life in human liver microsomes in presence of NADPH. Type of data set: ADME, Microsome.

Active and inactive are the calls of the source. The calls are words filed in the database; no cut-off is given here.

In the case of `C#CCn1nnc2c(-c3nc(C4CC4)cs3)ncn2c1=O`, the 50% growth inhibitory concentration (GI50) in data set [1] turned out to be 25.8 µM; in data set [2], 27.1 µM; with HCT-116 [3], 27.7 µM.
On to `C#CCn1nnc2c(-c3nc(C(C)(C)C)cs3)ncn2c1=O`, for which the GI50 in data set [1] came to 19.2 µM; in data set [2], 27.3 µM; in the data set on HCT-116 [3], 25.1 µM.
Consider `Nc1nc[nH]c1-c1nccs1`, for which the GI50 in [1] was 89.3 µM; in data set [2], more than 100 µM; with HCT-116 [3], 97 µM.
Regarding `C#CCn1nnc2c(-c3nc(C4CCCC4)cs3)ncn2c1=O`, the 50% growth inhibitory concentration (GI50) is 11.8 µM in [1], 23.7 µM in data set [2] and 19.2 µM in the data set on HCT-116 [3].
Regarding `C#CCN/N=N/c1[nH]cnc1-c1nccs1`, the GI50 in data set [1] is 5.81 µM; in data set [2] it was 7.51 µM; in the data set on HCT-116 [3], 5.97 µM.
In the same order, the values of `C#CCn1nnc2c(-c3nc(-c4ccncc4)cs3)ncn2c1=O` are 25.1 µM, 23.5 µM and 29 µM.
As to `C#CCn1nnc2c(-c3nccs3)ncn2c1=O`, the half-life in data set [4] is 3 h; in [7], more than 8 h; in data set [9] it was 5.46 h; in data set [15] it was 2.66 min; in data set [16], 3.29 h; in [19] it was 3.34 min. Besides, the half-life in [20] was determined as 1.53 h; in [21], 0.63 h; in [24] it was 1.32 h; in [25], 1.07 h; in [29], 0.527 h. Moreover, the Stability entry in data set [5] and in data set [6] was “Stable” in each case. The microsomal CLint is 37.2 µL/min/mg in [8], 44 µL/min/mg in [10], 17.5 µL/min/mg in data set [14] and 16.4 µL/min/mg in data set [28]. The selectivity ratio in data set [11] was more than 5. The results for the GI50 (in data set [1]; in [2]; in the data set on HCT-116 [3]) were 4.09 µM, 3.59 µM and 5.35 µM, respectively. Moreover, the recovery at 6 h in [12] was 17.5%. Moreover, the Ratio in data set [13] came out at 1.11. Also, the inhibition result with HCT-116 [17], in the data set with U373V and in the data set with U373M was “Active” throughout. In addition, the figures for the Activity (in data set [18]; in [22]; in the data set on HCT-116 [27]) were 21%, 43% and more than 60%, respectively. Besides, the Papp at 6 h in data set [23] is 3.18 ×10⁻⁶ cm/s. Also, in data set [26], the 50% growth inhibitory concentration (GI50) at 168 h stood at 25 µM.
For the molecule `C#CCn1nnc2c(-c3nc(-c4ccc(S(C)(=O)=O)cc4)cs3)ncn2c1=O`, the GI50 in data set [1] is 14.7 µM; in data set [2], 22 µM; in the data set with HCT-116 [3], 37 µM.
For `C#CCn1nnc2c(-c3nc(C(C)C)cs3)ncn2c1=O`, the GI50 is 19 µM in data set [1], 23.6 µM in data set [2] and 25.4 µM with HCT-116 [3].
Turning to `C#CCn1nnc2c(-c3nc(C)cs3)ncn2c1=O`, the half-life in data set [4] was 1.47 h; in [7], more than 8 h; in data set [9] it was 3.57 h; in data set [15], 3.54 min; in [16], 2.81 h; in data set [19] it was 2.97 min. Besides, the half-life in [20] was 1.27 h; in [21], 0.34 h; in [24], 1.57 h; in [25], 0.12 h; in [29], 0.237 h. Also, the Stability entry in data set [5] and in data set [6] was “Stable” throughout. For the same molecule, the microsomal CLint in [8] came to 68.5 µL/min/mg; in data set [10], 97.8 µL/min/mg; in data set [14], 14.7 µL/min/mg; in data set [28], 18.6 µL/min/mg. For the same molecule, the concentration for 50% growth inhibition (GI50) amounted to 7.44 µM in data set [1], 8.45 µM in data set [2] and 7.04 µM with HCT-116 [3]. The recovery at 6 h in [12] was 18.5%. The Ratio in [13] was 1.16. The Papp at 6 h in [23] was found to be 3.68 ×10⁻⁶ cm/s. For the same molecule, the GI50 at 168 h in data set [26] was determined as 25 µM.
On to `C#CCn1nnc2c(-c3nc(CC)cs3)ncn2c1=O`, for which the concentration for 50% growth inhibition (GI50) is 9.67 µM in data set [1], 23.5 µM in [2] and 14.8 µM in the data set with HCT-116 [3].
For `C#CCn1nnc2c(-c3nc(C(=C)C)cs3)ncn2c1=O`, the GI50 in data set [1] stood at 14.2 µM; in data set [2], 18.7 µM; with HCT-116 [3] it was 16.7 µM.
Regarding `C#CCn1nnc2c(-c3nc(C(F)(F)F)cs3)ncn2c1=O`, the results for the GI50 (in [1]; in data set [2]; with HCT-116 [3]) were 25.4 µM, 28.2 µM and 21.5 µM, respectively.
Taken in the same sequence, the figures for `C#CCn1nnc2c(-c3nc(-c4ccc(F)cc4)cs3)ncn2c1=O` were 19.7 µM, 27.9 µM and 27.6 µM.
Consider `C#CCn1nnc2c(-c3nc(C4CCC4)cs3)ncn2c1=O`, for which the concentration for 50% growth inhibition (GI50) in [1] is 25.5 µM; in [2], 24.2 µM; with HCT-116 [3] it was 20.3 µM.
In the same order, the values of `C#CCn1nnc2c(-c3nc(C(F)(F)C(F)(F)F)cs3)ncn2c1=O` are 25.8 µM, 27.1 µM and 27.7 µM.
For the molecule `C#CCn1nnc2c(-c3nc(CN4CCOCC4)cs3)ncn2c1=O`, the GI50 was 10.2 µM in [1], 23.9 µM in [2] and 12.2 µM with HCT-116 [3].
As to `C#CCn1nnc2c(-c3ncc(C)s3)ncn2c1=O`, the GI50 is 3.99 µM in data set [1], 6.84 µM in data set [2] and 4.6 µM in the data set with HCT-116 [3].
In the case of `C#CCn1nnc2c(-c3nc(CO)cs3)ncn2c1=O`, the GI50 in data set [1] amounted to 14.8 µM; in data set [2] it was 24.4 µM; in the data set on HCT-116 [3], 17.8 µM.
